Here are results for 15 compounds from article PMC3987869 (Journal of medicinal chemistry, 2013).

For data set [1], the system named is mouse brain membrane SH enzymes. The data set is classed as biochemical. The conditions noted are these: FP-Rh; for Off-targets (10 μM): 10 μM compound; for Off-targets (1 μM): 1 μM compound. A digest of the protocol: (§1)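 Mouse brain membrane fraction was prepared by Dounce homogenisation in PBS pH 7.5, a 1,400 × g spin, then a 100,000 × g pellet (45 min). Membranes at 1 mg/mL were preincubated with test compound for 30 min at 37 °C, then labelled with FP-rhodamine (1 μM final, 30 min, 37 °C). Samples were quenched in SDS-PAGE loading buffer, run on 10% SDS-PAGE and scanned for in-gel fluorescence.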

For data set [2], the target named is T1, ABHD6 (Mus musculus, UniProt Q8R2Y0).
T1 sequence (Q8R2Y0 1-336): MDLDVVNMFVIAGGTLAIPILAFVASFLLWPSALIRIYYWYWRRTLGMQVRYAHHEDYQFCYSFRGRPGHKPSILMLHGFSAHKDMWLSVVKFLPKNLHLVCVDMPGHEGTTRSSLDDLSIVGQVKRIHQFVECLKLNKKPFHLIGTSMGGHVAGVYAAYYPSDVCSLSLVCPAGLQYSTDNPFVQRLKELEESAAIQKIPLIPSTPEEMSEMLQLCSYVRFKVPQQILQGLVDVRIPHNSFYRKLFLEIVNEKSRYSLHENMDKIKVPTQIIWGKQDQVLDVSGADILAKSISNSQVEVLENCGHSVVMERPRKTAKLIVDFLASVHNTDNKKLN
The conditions noted are these: negligible cross-reactivity with FAAH; cited from earlier work.

Data set [3] addresses T2, mouse brain membrane SH enzymes (Mus musculus, UniProt O08914).
T2 sequence (O08914 1-579): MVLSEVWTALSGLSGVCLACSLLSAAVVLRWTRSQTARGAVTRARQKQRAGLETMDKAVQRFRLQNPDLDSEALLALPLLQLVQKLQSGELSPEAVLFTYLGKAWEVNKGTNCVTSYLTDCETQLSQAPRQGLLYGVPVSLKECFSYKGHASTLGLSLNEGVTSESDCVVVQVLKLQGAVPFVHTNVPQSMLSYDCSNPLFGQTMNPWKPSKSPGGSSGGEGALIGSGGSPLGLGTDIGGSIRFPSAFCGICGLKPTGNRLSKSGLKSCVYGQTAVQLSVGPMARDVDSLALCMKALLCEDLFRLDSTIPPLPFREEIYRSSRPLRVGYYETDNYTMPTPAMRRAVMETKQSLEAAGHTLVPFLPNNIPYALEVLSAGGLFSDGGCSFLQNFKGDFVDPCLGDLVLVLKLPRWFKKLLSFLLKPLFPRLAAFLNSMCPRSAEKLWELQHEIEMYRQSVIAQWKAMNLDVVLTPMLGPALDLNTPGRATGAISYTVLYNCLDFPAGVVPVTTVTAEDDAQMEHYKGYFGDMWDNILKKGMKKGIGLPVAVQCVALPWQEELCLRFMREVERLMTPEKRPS
The class given is biochemical. The conditions noted are these: competitive ABPP, FP-Rh. An outline of the steps: as §1

In data set [4] the test system is Neuro2A membrane proteome. The experiment in a line: click chemistry-ABPP of Neuro2A cells treated in situ with compound 2. The class given is cell-based, mouse. The conditions noted are these: Neuro2A cells 1 hr, click with azide-Rh.
Data set [5] deals with T3, Neuro2A membrane proteome (Mus musculus, UniProt Q8R2Y0).
T3 sequence (Q8R2Y0 1-336): T1 sequence (Q8R2Y0 1-336)
Described as above. The data set is classed as cell-based. The conditions noted are these: Neuro2A cells 1 hr, click with azide-Rh.

Data set [6] relates to other brain and liver SHs (CES1, FAAH). The class given is in vivo. The conditions noted are these: mouse, i.p., 4 hr, FP-Rh gels. A digest of the protocol:
(§2)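 Mice were dosed i.p. in 18:1:1 saline/ethanol/PEG40 (10 μL g-1) or by oral gavage in PEG300 (4 μL g-1). After 4 hr they were anaesthetised with isoflurane and killed by cervical dislocation. Brain and liver were Dounce-homogenised in PBS pH 7.5, and membrane fractions (100,000 × g pellet) were labelled with FP-rhodamine or HT-01 (1 μM, 30 min, 37 °C). Readout was SDS-PAGE with in-gel fluorescence.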

The target in data set [7] is T4, other brain and liver SHs (CES1, FAAH) (Mus musculus, UniProt O08914).
T4 sequence (O08914 1-579): T2 sequence (O08914 1-579)
The class given is in vivo. The conditions noted are these: for lowest oral dose with cross-reactivity with FAAH in the brain: oral gavage. A digest of the protocol:
as §2

Data set [8] relates to other SHs detected in Neuro2A cells. The experiment in a line: ABPP-SILAC of Neuro2A cells treated in situ: other serine hydrolases. The class given is cell-based, mouse. The conditions noted are these: 3 nM, 4 hr. A digest of the protocol: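 Neuro2A cells were grown 10 passages in light or heavy (13C/15N Arg and Lys) SILAC DMEM with 10% dialyzed FCS and 2 mM L-glutamine. Heavy cells received test compound and light cells DMSO (4 hr, 37 °C). Soluble and membrane proteomes (2.0 mg/mL) were labeled with 10 μM FP-biotin (2 hr, 25 °C), mixed 1:1, avidin-enriched, trypsin-digested on bead (12 hr, 37 °C) and analysed by LC-MS/MS. Heavy/light ratios were taken from ≥3 unique peptides per enzyme.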

Data set [9] concerns the target T1, ABHD6. The experiment in a line: in vivo ABHD6 inhibition in mouse liver, gel-based competitive ABPP. The conditions noted are these: 4 hr; for liver ABHD6 inhibition at 1 mg kg^-1: i.p., 1 mg kg^-1, HT-01 gels.
In data set [10] the target is T5, endogenous ABHD6 (Mus musculus, UniProt Q8R2Y0).
T5 sequence (Q8R2Y0 1-336): T1 sequence (Q8R2Y0 1-336)
The experiment in a line: gel-based competitive ABPP. The data set is classed as biochemical. The conditions noted are these: versus compound 1.

Data set [11] concerns the target T1, ABHD6. The experiment in a line: in situ ABHD6 inhibition in Neuro2A cells, gel-based competitive ABPP. The class given is cell-based. The conditions noted are these: for potency and selectivity in cells: abstract statement; for fold more potent in situ compared to compound 1: versus compound 1.
Data set [12] addresses T1, ABHD6. The experiment in a line: in vivo ABHD6 inhibition in mouse brain, gel-based competitive ABPP. The conditions noted are these: for brain ABHD6 inhibition: 1 mg kg^-1 (20: all doses tested, 0.1-1 mg kg^-1).
[13] abbreviates: Table 1, mouse brain membrane proteome.

Structures are written as SMILES. Entries after “also recorded” stand apart in the source; their conditions may differ. Where two headings read alike, the source gives them in different places. Some results are limits rather than exact numbers.

`COc1ccc(-c2ccc(-c3cn(C(=O)N4CCCCC4c4ccccc4)nn3)cc2)cc1` (centres unmarked) [Compound 1]: the “Off-targets (10 μM)” value in [1] (setting [13]) is reported as “FAAH”. The “concentration that completely inactivates ABHD6 in living cells” value in data set [2] was 25 nM.
Turning to `C#CCOCCCc1ccc(C2CCCCN2C(=O)n2cc(-c3ccc(-c4ccc(OC)cc4)cc3)nn2)cc1` (centres unmarked) [Compound 2], the “concentrations cross-reactive with FAAH in mouse brain proteome” value in [3] lay in the range of 0.4 to 10 µM. The “concentrations with limited cross-reactivity (60 kDa protein, likely FAAH)” value in data set [4] fell in the range of 80 to 600 nM. The “lowest concentration at which the ∼35 kDa target (ABHD6) was detected” value in data set [5] turned out to be 10 nM.
For the compound `COc1ccccc1-c1ccc(-c2cn(C(=O)N3CCCCC3Cc3ccccc3)nn2)cc1` (centres unmarked) [Compound 3], in [1] (setting [13]), the “Off-targets (10 μM)” value is listed as “MGLL”.
With `O=C(N1CCCCC1Cc1ccccc1)n1cc(-c2ccc(-c3cccc(CO)c3)cc2)nn1` (centres unmarked) [Compound 4], in data set [1] (setting [13]), the “Off-targets (10 μM)” value is given as “none”.
In the case of `O=C(c1ccc(-c2ccc(-c3cn(C(=O)N4CCCCC4Cc4ccccc4)nn3)cc2)cc1)N1CCCCC1` (centres unmarked) [Compound 5], in data set [1] (setting [13]), the “Off-targets (10 μM)” value is given as “none”.
As for `COc1ccccc1-c1ccc(-c2cn(C(=O)N3CCCCC3c3ccccc3)nn2)cc1` (centres unmarked) [Compound 6], the “Off-targets (10 μM)” value in data set [1] (setting [13]) is on record as “FAAH, MGLL”.
Consider `O=C(N1CCCCC1c1ccccc1)n1cc(-c2ccc(-c3ccccc3CO)cc2)nn1` (centres unmarked) [Compound 8], for which, in data set [1] (mouse brain SHs), the “Off-targets (1 μM)” value is recorded as “none”. The “Off-targets (10 μM)” value in data set [1] (Table 2, mouse brain SHs) is “FAAH, LYPLA1, LYPLA2”.
On to `O=C(N1CCCCC1c1ccccc1)n1cc(-c2ccc(-c3cccc(CO)c3)cc2)nn1` (centres unmarked) [Compound 9, (4-(3′-(Hydroxymethyl)-[1,1′-biphenyl]-4-yl)-1H-1,2,3-triazol-1-yl)(2-phenylpiperidin-1-yl)methanone], for which the “Off-targets (1 μM)” value in [1] (mouse brain SHs) is “none”. In data set [1] (Table 2, mouse brain SHs), the “Off-targets (10 μM)” value is on record as “FAAH, LYPLA1, LYPLA2”. The “inhibition of off-target carboxylesterase-1 (CES1) in vivo” value in [6] was “inhibited”. The “lowest oral dose with cross-reactivity with FAAH in the brain” value in [7] turned out to be 10 mg/kg. Besides, the “cross-reactivity against the ∼50 other SHs (ABPP-SILAC)” value (“cross-reactivity … (ABPP-SILAC)” below) in data set [8] was less than 50%. Besides, in data set [9], the “liver ABHD6 inhibition at 1 mg kg^-1” value was “near-complete blockade; also recorded: near-complete inactivation”. Besides, the “fold more potent in vitro compared to compound 1” value (shortened to “fold more potent in vitro”) in data set [10] is recorded as roughly 10 fold. In addition, in data set [11], the “potency and selectivity in cells” value is less than 5 nM; the “fold more potent in situ compared to compound 1” value (“fold more potent in situ” for short) was roughly 5 fold. Further, the “brain ABHD6 inhibition” value in data set [12] (i.p., 4 hr) is given as “completely inactivated; also recorded: near-complete inactivation”.
As for `O=C(N1CCCCC1c1ccccc1)n1cc(-c2ccc(-c3ccc(CO)cc3)cc2)nn1` (centres unmarked) [Compound 10], in data set [1] (mouse brain SHs), the “Off-targets (1 μM)” value was “none”. The “Off-targets (10 μM)” value in data set [1] (Table 2, mouse brain SHs) was “FAAH, LYPLA1, LYPLA2”.
Turning to `O=C(c1cccc(-c2ccc(-c3cn(C(=O)N4CCCCC4c4ccccc4)nn3)cc2)c1)N1CCCCC1` (centres unmarked) [Compound 11, (2-Phenylpiperidin-1-yl)(4-(3′-(piperidine-1-carbonyl)-[1,1′-biphenyl]-4-yl)-1H-1,2,3-triazol-1-yl)methanone], the “Off-targets (1 μM)” value in data set [1] (mouse brain SHs) is on record as “none”. The “Off-targets (10 μM)” value in [1] (Table 2, mouse brain SHs) is “LYPLA1, LYPLA2”. For the same compound, the “cross-reactivity with FAAH in brain in vivo” value in data set [7] (i.p., 1-40 mg kg^-1, 4 hr) is “negligible”. Moreover, the “cross-reactivity … (ABPP-SILAC)” value in [8] is given as less than 50%. For the same compound, in [9], the “doses giving near-complete blockade of ABHD6 in the liver (i.p.)” value fell in the range of 5 to 10 mg/kg. For the same compound, in data set [10], the “fold more potent in vitro” value is roughly 10 fold. In addition, in data set [11], the “fold more potent in situ” value was roughly 5 fold. Moreover, in data set [12] (i.p., 4 hr), the “dose to completely block ABHD6 in the brain (i.p.)” value is roughly 40 mg/kg. The inhibition (usually the relative decrease from the control value, in per cent) at 20 mg/kg in data set [12] (ip, read-out: brain ABHD6 inhibition at 20 mg kg^-1) was greater than 70%. Also, the “dose producing complete blockade of brain ABHD6 (p.o.)” value in data set [12] (p.o., PEG300, 4 hr) was 40 mg/kg.
Consider `O=C(c1ccc(-c2ccc(-c3cn(C(=O)N4CCCCC4c4ccccc4)nn3)cc2)cc1)N1CCCCC1` (centres unmarked) [Compound 12], for which the “Off-targets (1 μM)” value in [1] (mouse brain SHs) is given as “none”. Also, the “Off-targets (10 μM)” value in data set [1] (Table 2, mouse brain SHs) is on record as “LYPLA1, LYPLA2”.
`NC(=O)c1ccc(-c2ccc(-c3cn(C(=O)N4CCCCC4c4ccccc4)nn3)cc2)cc1` (centres unmarked) [Compound 13]: in data set [1] (mouse brain SHs), the “Off-targets (1 μM)” value was “none”. Further, in data set [1] (Table 2, mouse brain SHs), the “Off-targets (10 μM)” value is “FAAH, LYPLA1, LYPLA2”.
Regarding `O=C(O)c1cccc(-c2ccc(-c3cn(C(=O)N4CCCCC4Cc4ccccc4)nn3)cc2)c1` (centres unmarked) [Compound 20, 4′-(1-(2-Benzylpiperidine-1-carbonyl)-1H-1,2,3-triazol-4-yl)-[1,1′-biphenyl]-3-carboxylic acid], in data set [1] (mouse brain SHs), the “Off-targets (1 μM)” value is “none”. Also, the “Off-targets (10 μM)” value in data set [1] (Table 2, mouse brain SHs) is recorded as “FAAH, DAGLβ”. In data set [7], the “lowest oral dose with cross-reactivity with FAAH in the brain” value is 10 mg/kg. Also, in data set [8], the “cross-reactivity … (ABPP-SILAC)” value is less than 50%. Moreover, the “liver ABHD6 inhibition at 1 mg kg^-1” value in [9] is “near-complete blockade; also recorded: near-complete inactivation”. Moreover, in data set [10], the “fold more potent in vitro” value is on record as roughly 10 fold. In [11], the “potency and selectivity in cells” value was less than 5 nM; the “fold more potent in situ” value was roughly 5 fold. For the same compound, in data set [12] (i.p., 4 hr), the “brain ABHD6 inhibition” value is on record as “negligible inhibition”.
On to `O=C(O)c1cccc(-c2ccc(-c3cn(C(=O)N4CCCCC4c4ccccc4)nn3)cc2)c1` (centres unmarked) [Compound 21], for which, in data set [1] (mouse brain SHs), the “Off-targets (1 μM)” value is “APEH, LYPLA1, and LYPLA2”. In addition, the “Off-targets (10 μM)” value in [1] (Table 2, mouse brain SHs) was “FAAH, APEH, LYPLA1, LYPLA2”.
For `O=C(O)c1cccc(-c2ccc(-c3cn(C(=O)N4CCCCC4CCc4ccccc4)nn3)cc2)c1` (centres unmarked) [Compound 22], the “Off-targets (1 μM)” value in data set [1] (mouse brain SHs) is reported as “none”. In data set [1] (Table 2, mouse brain SHs), the “Off-targets (10 μM)” value was “FAAH”.
